Values after ≈ are worked out from the molar mass of the structure shown.
Experiments:
Format in all cases: functional
Botryosphaeria dothidea = assay: Antifungal activity against Botryosphaeria dothidea CICC 2678 after 48 hrs by broth dilution assay; details: CICC 2678, 48 h
Method in brief: (§1)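 Conventional broth dilution. Fungi were grown on PDA at 28 °C for 72 h. Seed culture was diluted in PYG (peptone 1.0%, glucose 2.0%, yeast extract 1.0%) in 96-well plates. DMSO stocks (10 mg/mL) were serially diluted to in-test 0.78–100 μg/mL. Plates were incubated 48 h at 28 °C, humidified. Ketoconazole was the positive control and DMSO the negative control. MIC was the endpoint.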

Fusarium oxysporum = assay: Antifungal activity against […] oxysporum CICC 41029 after 48 hrs by broth dilution assay; details: CICC 41029, 48 h; method in brief: as §1
Alternaria brassicicola = assay: Antifungal activity against Alternaria brassicicola CICC 2646 after 48 hrs by broth dilution assay; details: CICC 2646, 48 h; method in brief: as §1
Vibrio alginolyticus = assay: Antibacterial activity against Vibrio alginolyticus CICC 21664 after 48 hrs by broth dilution method; details: CICC 21664, 48 h
Method in brief: (§2)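 Microbroth dilution in LB medium (peptone 10 g/L, yeast extract 5 g/L, NaCl 10 g/L). Ciprofloxacin served as positive control. MIC was read as the endpoint.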

Vibrio parahaemolyticus = assay: Antibacterial activity against Vibrio parahaemolyticus CICC 10552 after 48 hrs by broth dilution method; method in brief: as §2
Vibrio anguillarum = assay: Antibacterial activity against Vibrio anguillarum CICC 10475 after 48 hrs by broth dilution method; method in brief: as §2

MIC (Botryosphaeria dothidea) [µg/mL]	MIC (Fusarium oxysporum) [µg/mL]	MIC (Alternaria brassicicola) [µg/mL]	MIC (Vibrio alginolyticus) [µg/mL]	MIC (Vibrio anguillarum) [µg/mL]	MIC (Vibrio anguillarum; Vibrio anguillarum, CICC 10475, 48 h, read-out: MIC) [µg/mL]	SMILES	MIC (Vibrio parahaemolyticus) [µg/mL]	MIC (Vibrio parahaemolyticus; Vibrio parahaemolyticus, CICC 10552, 48 h, read-out: MIC) [µg/mL]
3.1 (≈ 6.45 µM)	25 (≈ 52 µM)	6.3 (≈ 13.1 µM)	–	–	–	C/C=C(\C)[C@H](OC(C)=O)[C@H](C)C(=O)O[C@@]1(C)C(=O)C=C2C=C(c3c(C)cccc3O)OC=C2C1=O	–	–
13 (≈ 25.1 µM)	1.6 (≈ 3.09 µM)	1.6 (≈ 3.09 µM)	–	–	–	C/C=C(\C)[C@H](OC(C)=O)[C@H](C)C(=O)O[C@@]1(C)C(=O)C2=COC(C3=C(C)CCCC3=O)=CC2=C(Cl)C1=O	–	–
–	–	–	–	13 (≈ 29.9 µM)	–	COC(CO)CC1=CC2=CC(=O)[C@@](C)(O)[C@@H](OC(=O)c3c(C)cc(O)cc3O)[C@@H]2CO1 (stereo in doubt; 6)	6.3 (≈ 14.5 µM)	–

Further lines, the compound ahead of its results:

SMILES	MIC (Botryosphaeria dothidea) [µg/mL]	MIC (Fusarium oxysporum) [µg/mL]	MIC (Alternaria brassicicola) [µg/mL]	MIC (Vibrio alginolyticus) [µg/mL]	MIC (Vibrio anguillarum) [µg/mL]	MIC (Vibrio anguillarum; Vibrio anguillarum, CICC 10475, 48 h, read-out: MIC) [µg/mL]	MIC (Vibrio parahaemolyticus) [µg/mL]	MIC (Vibrio parahaemolyticus; Vibrio parahaemolyticus, CICC 10552, 48 h, read-out: MIC) [µg/mL]
C/C=C(\C)[C@H](OC(C)=O)[C@H](C)C(=O)O[C@@]1(C)C(=O)C=C2C=C(C3=C(C)CCCC3=O)OC=C2C1=O	13 (≈ 26.9 µM)	6.3 (≈ 13.1 µM)	13 (≈ 26.9 µM)	–	–	–	–	–
CO[C@@H]1CO[C@@]2(CC3=CC(=O)[C@@](C)(O)[C@@H](OC(=O)c4c(C)cc(O)cc4O)[C@@H]3CO2)C1	> 50	> 50	> 50	25 (≈ 57.5 µM)	–	–	–	–
CO[C@H]1CO[C@@]2(CC3=CC(=O)[C@@](C)(O)[C@@H](OC(=O)c4c(C)cc(O)cc4O)[C@@H]3CO2)C1	> 50	> 50	> 50	25 (≈ 57.5 µM)	–	–	–	–
COC(CO)CC1=CC2=CC(=O)[C@@](C)(O)[C@@H](OC(=O)c3c(C)cc(O)cc3O)[C@@H]2CO1 (stereo in doubt; 7)	–	–	–	–	6.3 (≈ 14.5 µM)	–	25 (≈ 57.5 µM)	–
O=C(O)c1cn(C2CC2)c2cc(N3CCNCC3)c(F)cc2c1=O [CIPROFLOXACIN]	–	–	–	13 (≈ 39.2 µM)	–	6.3 (≈ 19 µM)	–	3.1 (≈ 9.36 µM)
CC(=O)N1CCN(c2ccc(OCC3COC(Cn4ccnc4)(c4ccc(Cl)cc4Cl)O3)cc2)CC1 (configuration not stated) [KETOCONAZOLE]	3.1 (≈ 5.83 µM)	6.3 (≈ 11.9 µM)	3.1 (≈ 5.83 µM)	–	–	–	–	–
